Laboratory results taken from ChEMBL document CHEMBL1629507, “Small molecule inhibitors of hantavirus infection” (Bioorg Med Chem Lett, 2010).
Where a SMILES comes first, the peptide text is derived from it. [ ]: non-standard residue; d: D form. The star is where a group is joined. Phe(4-F) = N[CH](Cc1ccc(F)cc1)C(=O)O; Tos = Cc1ccc(S(=O)(=O)*)cc1

The molecules below were run against Integrin alpha-V/beta-3 (Homo sapiens) (UniProt P05106+P06756) (assay: Inhibition of human alphaVbeta3 receptor expressed in african green monkey Vero E6 cells assessed as inhibition of SNV infection in cells at 1 uM by immunofluorescent assay).
Assay type: cell-based
Procedure, shortened: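 Vero E6 cells (10^4/well, duplicate wells) were grown 24 h at 37 °C in MEM with 2.5% FBS. They were pretreated 1 h at 37 °C with small molecules (1 µM) or cyclic peptides (2 mM, in PBS pH 7.4). SNV strain SN77734 (500–1,000 FFU/ml) was then added for 1 h, then washed out. After 24–36 h, cells were fixed and stained with anti-SNV N plus FITC antibody, and foci counted. % inhibition is relative to untreated cells, normalized to ReoPro 80 µg/ml set as 80%; at least 4 replicates.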
`O=C(CCn1c(=O)c2ccccc2n(Cc2cc(=O)n3ccccc3n2)c1=O)NCc1ccco1` was tested, and the inhibition was 15%. With `O=C(CSc1nc2ccccc2c(=O)n1Cc1ccc2c(c1)OCO2)NCc1ccco1` the inhibition was 34.2%. In the case of `O=C(Nc1ccccc1)C(Cc1ccccc1)NS(=O)(=O)c1cccc2cccnc12` (centres undefined), the inhibition is reported as 0%. Work on `O=C1c2cccnc2C(=O)N1Cc1ccc(F)cc1S(=O)(=O)N1CCC(Cc2ccccc2)CC1` yielded an inhibition of 0%. Molecule `CCOc1ccccc1CNC(=O)C1CCCN(c2ncnc3onc(-c4ccc(F)cc4)c23)C1` (centres undefined) has an inhibition of 18%. `O=C(NCc1ccc(Cl)cc1)C1CCCN(c2ncnc3onc(-c4ccc(F)cc4)c23)C1` (centres undefined) gave an inhibition of 23.6%. With `O=C(CCNS(=O)(=O)c1cccc2nsnc12)N(CCc1ccccc1)Cc1ccccc1` the inhibition was 0%. For `O=C(NCc1ccccc1Cl)C(Cc1ccccc1)NS(=O)(=O)c1cccc2cccnc12` (centres undefined), the inhibition was 21.4%. With `COc1ccc(OC)c(CNC(=O)C2CCCN(c3ncnc4onc(-c5ccc(F)cc5)c34)C2)c1` (centres undefined) the inhibition was 28%. `O=C(NCc1cccs1)C(Cc1ccccc1)NS(=O)(=O)c1cccc2cccnc12` (centres undefined) showed an inhibition of 12%. Work on `Cc1ccc(CNC(=O)C(Cc2ccccc2)NS(=O)(=O)c2cccc3cccnc23)cc1` (centres undefined) yielded an inhibition of 0%. `COc1ccc([N+](=O)[O-])cc1NC(=O)C(Cc1ccccc1)NS(=O)(=O)c1cccc2nsnc12` (centres undefined) was tested, and the inhibition was 8%. With `O=C(N/N=C1\C(=O)N(CN(Cc2ccccc2)Cc2ccccc2)c2ccccc21)c1cccs1` the inhibition was 3.8%. Molecule `O=C(NCc1cccnc1)C(Cc1ccccc1)NS(=O)(=O)c1cccc2nsnc12` (centres undefined) has an inhibition of 35%. `O=C(CSc1nc2ccccc2n1S(=O)(=O)c1ccc(Cl)cc1)NCCc1ccccc1` showed an inhibition of 13.6%. Work on `NS(=O)(=O)c1ccc(CCNC(=O)C(Cc2ccccc2)NS(=O)(=O)c2cccc3nsnc23)cc1` (centres undefined) yielded an inhibition of 9.6%. Work on `COc1ccc(CNC(=O)C2CCCN(c3ncnc4onc(C)c34)C2)cc1` (centres undefined) yielded an inhibition of 4.6%. Work on `C/C=C/C(=O)NC(=S)NNC(=O)C(Oc1ccccc1)Oc1ccccc1` yielded an inhibition of 16.1%. `Cc1ccc(C)c(NC(=O)C(Cc2ccccc2)NS(=O)(=O)c2cccc3cccnc23)c1` (centres undefined) was tested, and the inhibition was 0%. In the case of `O=C(C(Cc1ccccc1)NS(=O)(=O)c1ccc2nsnc2c1)N1CCn2c1nc1ccccc12` (centres undefined), the inhibition is reported as 0%. In the case of `O=C(CC(NS(=O)(=O)c1ccc(Cl)cc1)c1ccco1)NCc1cccnc1` (centres undefined), the inhibition is reported as 9.6%. `O=S(=O)(c1cccc2cccnc12)N1CCN(Cc2ccc3c(c2)OCO3)CC1` gave an inhibition of 0%. In the case of `O=C(NCC1COc2ccccc2O1)C(Cc1ccccc1)NS(=O)(=O)c1ccc2nsnc2c1` (centres undefined), the inhibition is reported as 20%. `COc1ccccc1CNC(=O)C(Cc1ccccc1)NS(=O)(=O)c1cccc2nsnc12` (centres undefined) gave an inhibition of 4.8%. With `COc1ccc(OC)c(NC(=O)C(Cc2ccccc2)NS(=O)(=O)c2cccc3nsnc23)c1` (centres undefined) the inhibition was 6.4%. Work on `O=C(C(Cc1ccccc1)NS(=O)(=O)c1cccc2cccnc12)N1CCC2(CC1)OCCO2` (centres undefined) yielded an inhibition of 9%. `O=C(NCCc1ccccc1)C(Cc1ccccc1)NS(=O)(=O)c1ccc(Br)cc1` (centres undefined) gave an inhibition of 6.4%. Work on `CN1CCN(c2ccccc2NC(=O)C(Cc2ccccc2)NS(=O)(=O)c2cccc3nsnc23)CC1` (centres undefined) yielded an inhibition of 9.6%. `CC(NC(=O)C(Cc1ccccc1)NS(=O)(=O)c1cccc2nsnc12)c1ccccc1` (centres undefined) showed an inhibition of 2%. With `O=C(c1ccco1)N1CCN(C(=O)C(Cc2ccccc2)NS(=O)(=O)c2ccc3nsnc3c2)CC1` (centres undefined) the inhibition was 22%. `O=C(NCc1ccc2c(c1)OCO2)C(Cc1ccccc1)NS(=O)(=O)c1cccc2nsnc12` (centres undefined) gave an inhibition of 0%. Work on `CCc1ccc(CNC(=O)C2CCCN(c3ncnc4onc(-c5ccc(F)cc5)c34)C2)cc1` (centres undefined) yielded an inhibition of 7%. `Cc1cccc(CN2C(=O)c3ccccc3Sc3ccc(C(=O)NCc4cccs4)cc32)c1` was tested, and the inhibition was 8.3%. Molecule `O=C(NCc1ccc(Cl)cc1)C(Cc1ccccc1)NS(=O)(=O)c1cccc2cccnc12` (centres undefined) has an inhibition of 9.1%. `CC(C)c1ccc(S(=O)(=O)c2nnn3c2nc(NC(C)c2ccccc2)c2sccc23)cc1` (centres undefined) gave an inhibition of 8%. With `COc1ccc(CNC(=O)c2ccc3c(c2)N(Cc2ccccc2)C(=O)c2ccccc2S3)cc1` the inhibition was 22%. `COc1ccccc1NC(=O)C(Cc1ccccc1)NS(=O)(=O)c1cccc2cccnc12` (centres undefined) was tested, and the inhibition was 19.3%. Molecule `O=C1c2cccnc2C(=O)N1Cc1ccc(F)cc1S(=O)(=O)N1CCN(c2ccccc2F)CC1` has an inhibition of 2.3%. `CC1(C)CC(=O)c2cc(C(=O)NCCCN3CCOCC3)c(=O)n(-c3ccc(Cl)cc3)c2C1` gave an inhibition of 18%. `CCOC(=O)C(NC(=O)/C(=C/c1ccc(Cl)cc1)NC(=O)c1ccco1)C(C)C` (centres undefined) was tested, and the inhibition was 0%. Molecule `Cc1nnc(SCC(=O)NCCc2cccs2)c2nn(-c3ccccc3)c(C)c12` has an inhibition of 17%. `O=C(NCCC1=CCCCC1)C(Cc1ccccc1)NS(=O)(=O)c1cccc2cccnc12` (centres undefined) was tested, and the inhibition was 19.3%. Work on `CCCN(CCC)CCNC(=O)C(Cc1ccccc1)NS(=O)(=O)c1cccc2nsnc12` (centres undefined) yielded an inhibition of 34%. `Cc1cccc(CN2C(=O)c3ccccc3Sc3ccc(C(=O)NCc4ccco4)cc32)c1` gave an inhibition of 26%. In the case of `COc1ccc(CCNC(=O)C(Cc2ccccc2)NS(=O)(=O)c2cccc3nsnc23)cc1OC` (centres undefined), the inhibition is reported as 0%. `O=C(C(Cc1ccccc1)NS(=O)(=O)c1cccc2cccnc12)N1CCOCC1` (centres undefined) showed an inhibition of 4.5%. `COc1ccc(OC)c(CNC(=O)C2CCCN(c3ncnc4onc(C)c34)C2)c1` (centres undefined) was tested, and the inhibition was 0%. For `Cc1noc2ncnc(N3CCCC(C(=O)NCc4ccc5c(c4)OCO5)C3)c12` (centres undefined), the inhibition was 3%. `CCN(CCNC(=O)C(Cc1ccccc1)NS(=O)(=O)c1cccc2nsnc12)c1ccccc1` (centres undefined) was tested, and the inhibition was 8%. In the case of `N#Cc1ccccc1Cn1c(=O)n(CCC(=O)NCc2ccc3c(c2)OCO3)c(=O)c2ccccc21`, the inhibition is reported as 1%. Molecule `COc1cccc(C(CC(=O)NCCCN2CCOCC2)NS(=O)(=O)c2ccc(C)cc2)c1OC` (centres undefined) has an inhibition of 0%. With `O=C(Cn1c(=O)n(Cc2ccco2)c(=O)c2sc3ccccc3c21)NCc1ccc(Cl)cc1` the inhibition was 0%. `COc1ccc(CCNC(=O)C(Cc2ccccc2)NS(=O)(=O)c2ccc(Br)cc2)cc1OC` (centres undefined) gave an inhibition of 14%. `Cc1cccc(NC(=O)C(Cc2ccccc2)NS(=O)(=O)c2cccc3nsnc23)n1` (centres undefined) gave an inhibition of 17.7%. `O=C(CSc1nc2nccnc2c(=O)n1Cc1cccs1)NCCc1ccccc1` showed an inhibition of 6%. `COc1ccccc1C1CC(c2c(O)[nH]c(=O)n(CCc3ccccc3)c2=O)=Nc2ccccc2S1` (centres undefined) gave an inhibition of 18%. Work on `COc1ccc(C(CC(=O)NCCN2CCOCC2)NS(=O)(=O)c2ccc(Cl)cc2)cc1` (centres undefined) yielded an inhibition of 0%. `O=C(NCc1ccccc1Cl)C(Cc1ccccc1)NS(=O)(=O)c1cccc2nsnc12` (centres undefined) gave an inhibition of 0%. In the case of `O=C(CCCn1c(=O)c2sccc2n(Cc2ccc(F)cc2Cl)c1=O)NCc1ccco1`, the inhibition is reported as 12.2%. `COc1ccccc1CNC(=O)C(Cc1ccccc1)NS(=O)(=O)c1cccc2cccnc12` (centres undefined) gave an inhibition of 9.6%. `Cc1ccc(S(=O)(=O)NC(Cc2ccccc2)C(=O)NC(CCCNC(=N)N)C(=O)O)cc1` (stereo not drawn) (Tos-Phe-Arg-OH; configuration not given here) showed an inhibition of 0%. `CN1CCN(C(=O)C(Cc2ccccc2)NS(=O)(=O)c2cccc3cccnc23)CC1` (centres undefined) gave an inhibition of 0%. Molecule `Cc1ccc(S(=O)(=O)NC(Cc2ccc(F)cc2)C(=O)NC(CCCNC(=N)N)C(=O)O)cc1` (centres undefined) (Tos-[Phe(4-F)]-Arg-OH; configuration not given here) has an inhibition of 0%. Molecule `COc1ccc(N2CCN(C(=O)Cc3csc4nc(-c5ccc(F)cc5)cn34)CC2)cc1` has an inhibition of 0%. Molecule `COc1cccc(CNC(=O)C(Cc2ccccc2)NS(=O)(=O)c2cccc3cccnc23)c1` (centres undefined) has an inhibition of 0.8%. Molecule `O=C(CCCn1c(=O)c2sccc2n(Cc2ccc(F)cc2)c1=O)NCc1ccco1` has an inhibition of 0%. `CCC1CCCCN1CCNC(=O)C(Cc1ccccc1)NS(=O)(=O)c1ccc2nsnc2c1` (centres undefined) was tested, and the inhibition was 0%. Molecule `O=C(NCc1ccccc1)C(Cc1ccccc1)NS(=O)(=O)c1cccc2nsnc12` (centres undefined) has an inhibition of 3.2%. `Cc1cc(NC(=O)C(Cc2ccccc2)NS(=O)(=O)c2cccc3cccnc23)no1` (centres undefined) showed an inhibition of 9.6%. For `O=C(NC1CCCc2ccccc21)C(Cc1ccccc1)NS(=O)(=O)c1cccc2nsnc12` (centres undefined), the inhibition was 0%. `COc1ccc(Cc2cccc(CNC(=O)C3CCCN(c4ncnc5onc(-c6ccc(F)cc6)c45)C3)c2)cc1` (centres undefined) showed an inhibition of 39%. `COc1ccc(/C=N/NC(=O)c2sc3ccccc3c2Cl)cc1CSc1ccccn1` gave an inhibition of 0%. Molecule `Cc1ccc(S(=O)(=O)NC(CC(=O)NCc2cccnc2)c2ccco2)cc1` (centres undefined) has an inhibition of 7%. Molecule `COc1ccc(CCNC(=O)C(Cc2ccccc2)NS(=O)(=O)c2ccc(Cl)cc2)cc1OC` (centres undefined) has an inhibition of 14%. `O=C(NCCC1=CCCCC1)C(Cc1ccccc1)NS(=O)(=O)c1cccc2nsnc12` (centres undefined) gave an inhibition of 0%. `CCOC(=O)c1sc2nc(SCC(=O)NCc3ccccc3)n(Cc3ccco3)c(=O)c2c1C` was tested, and the inhibition was 25.9%. Work on `O=C(NC(C(=O)N/N=C/c1ccco1)c1nnc(O)c2ccccc12)c1ccccc1` (centres undefined) yielded an inhibition of 33%. For `O=C(NC1CCCCCC1)C(Cc1ccccc1)NS(=O)(=O)c1cccc2nsnc12` (centres undefined), the inhibition was 0%. For `CCc1ccccc1NC(=O)C(Cc1ccccc1)NS(=O)(=O)c1cccc2nsnc12` (centres undefined), the inhibition was 2%. Work on `NS(=O)(=O)c1ccc(CCNC(=O)C(NS(=O)(=O)c2cccc3nsnc23)c2ccccc2)cc1` (centres undefined) yielded an inhibition of 6%. `Cc1cc(C)cc(-n2c(=O)c3sccc3n(CC(=O)N3CCN(c4ccccc4)CC3)c2=O)c1` gave an inhibition of 2.2%. `O=C(CSc1nc2nccnc2c(=O)n1Cc1ccc2c(c1)OCO2)NCCc1ccccc1` showed an inhibition of 8%. `Nc1c([S+]([O-])Cc2ccc(Cl)cc2)sc2nc(-c3cccs3)cc(-c3ccccc3)c12` (centres undefined) showed an inhibition of 1%. `O=S(=O)(c1cccc(SCc2ccccc2)c1)c1cccc(SCc2ccccc2)c1` showed an inhibition of 44.2%. With `O=C(NCc1ccccc1)C(Cc1ccccc1)NS(=O)(=O)c1cccc2cccnc12` (centres undefined) the inhibition was 11.2%. With `O=C(Cn1c(=O)n(Cc2ccc3c(c2)OCO3)c(=O)c2ccccc21)NCCc1ccccc1` the inhibition was 25.9%. With `Cc1ccc(S(=O)(=O)N2CCN(C(=O)CSc3nnc(C)c(=O)[nH]3)C2c2ccccc2)cc1` (centres undefined) the inhibition was 4%. `COc1ccc(NC(=O)C(Cc2ccccc2)NS(=O)(=O)c2cccc3cccnc23)c(OC)c1` (centres undefined) showed an inhibition of 22.5%. `CC1CCN(CCNC(=O)C(Cc2ccccc2)NS(=O)(=O)c2cccc3cccnc23)CC1` (centres undefined) showed an inhibition of 7%.
